High-throughput results deposited in PubChem BioAssay by Broad Institute.
RAD52 anneal inh: RAD52 DNA annealing inhibitors, primary screen, biochemical, FRET, single point, set 2 | inhibition, % at 18.7 µM | recombinant RAD52 DNA annealing, FRET fluorescence | DNA repair protein RAD52 homolog (Homo sapiens), P43351 | hit rate 0.46% among 360,000;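 active = every replicate showing at least 50% inhibition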
RAD54 branch: inhibitors of human RAD54 branch migration, primary screen, biochemical, fluorescence, single point | DNA repair and recombination protein RAD54-like (Homo sapiens), Q92698 | RAD54 Holliday junction branch migration, FAM/BHQ fluorescence | inhibition, % at 10.4 µM | hit rate 0.14% among 360,000 | AID 602329, 2012;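 active = mean normalized replicate activity at least 40 and at least half of replicates scoring 40 or more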;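 also: 0% = median of neutral control wells and 100% = median of positive control wells; inhibitors cause a drop in the FAM fluorescence signal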
Target sequence (Q92698 whole entry, looked up): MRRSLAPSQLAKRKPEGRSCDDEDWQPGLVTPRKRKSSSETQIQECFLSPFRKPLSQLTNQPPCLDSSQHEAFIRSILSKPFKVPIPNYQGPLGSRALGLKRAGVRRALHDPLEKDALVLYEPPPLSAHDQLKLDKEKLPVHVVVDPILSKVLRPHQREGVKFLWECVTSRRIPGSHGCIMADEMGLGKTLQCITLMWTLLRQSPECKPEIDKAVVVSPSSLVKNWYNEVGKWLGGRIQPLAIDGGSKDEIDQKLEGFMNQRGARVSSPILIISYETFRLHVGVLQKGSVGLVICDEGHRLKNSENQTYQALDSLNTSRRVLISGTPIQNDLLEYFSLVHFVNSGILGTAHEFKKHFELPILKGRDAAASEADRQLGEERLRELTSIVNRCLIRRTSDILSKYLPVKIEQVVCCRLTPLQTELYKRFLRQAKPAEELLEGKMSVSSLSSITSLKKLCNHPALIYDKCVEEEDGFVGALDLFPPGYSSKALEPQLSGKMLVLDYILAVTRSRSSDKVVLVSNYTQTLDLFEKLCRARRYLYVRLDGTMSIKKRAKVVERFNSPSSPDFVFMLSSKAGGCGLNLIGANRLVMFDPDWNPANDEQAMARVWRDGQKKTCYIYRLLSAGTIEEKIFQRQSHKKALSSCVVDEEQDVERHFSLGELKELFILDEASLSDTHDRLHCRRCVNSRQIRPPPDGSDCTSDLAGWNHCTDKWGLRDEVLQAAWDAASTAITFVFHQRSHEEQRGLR
Cneo AK release: Cryptococcus neoformans cell lysis inducers, primary screen, AK release luminescence, single concentration. C. neoformans lysis, adenylate kinase release luminescence, 4 h; normalised: neutral wells 0, clomiphene wells 100. lysis activity, % at 15 µM. hit rate 0.2% among 360,000. AID 651654, 2012;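 active = mean lysis activity across replicates of at least 80%, whatever share of replicates individually reach that level; inactive = mean lysis activity below 80%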
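Assay system: Cryptococcus neoformans yeast cells / Dosing: single-point compound dose / Timing: 4 h at 37 °C static, read 1 h later / Measured by: luminescence of released adenylate kinase using an AK detection reagent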
PglD inh: C. jejuni PglD acetyltransferase inhibitors, primary screen, biochemical, DTNB colorimetric, single point; hit rate 0.098% among 360,000; AID 602405, 2012; purified PglD enzyme, DTNB colorimetric CoA detection; inhibition, % at 12.5 µM; UDP-N-acetylbacillosamine N-acetyltransferase PglD (Campylobacter jejuni); in the data active = inhibition above about 16%, passing the limit was not always enough
Ecoli rRNA inh: reduced GFP signal of wild-type E. coli, primary screen, bacterial rRNA inhibitor project, GFP/RFP fluorescence, OD600, single point. E. coli WT GFP vs humanized-ribosome RFP mutants, 24 h; stronger effect = lower value; DMSO median 0, no signal -100. GFP signal change (wild-type ribosome), % (concentration not given with the values). hit rate 1.6% among 350,000;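 active = significant combined selectivity score with lowered wild-type GFP, culture density cut under 30%, mutant RFP and density less affected; inactive = any of these conditions unmet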
Starred values were filed as active, the others as inactive. Sampled rows, rich in hits. Any-hit rate of the full collection: about 1.9%.

What do the screens show for `C/C=C/c1ccc([C@@H]2[C@@H](CNC(=O)C3CCC3)N(C(=O)NCCC)[C@H]2CO)cc1`?
RAD54 branch: -0.1; Cneo AK release: 102.6*; PglD inh: 0.5; Ecoli rRNA inh: -6.0

How did CCOC(=O)C1CCN(C2=NC(=O)/C(=C/c3ccc(OC)c(OC)c3)S2)CC1 do in these assays?
RAD52 anneal inh: 13.0; RAD54 branch: 8.2; Cneo AK release: -0.6; PglD inh: -2.9; Ecoli rRNA inh: -29.6*

Results for COc1cc(/C=C2\SC(=S)N(CC(=O)O)C2=O)ccc1OS(=O)(=O)c1ccc(C)cc1 ?
RAD52 anneal inh: -24.1; RAD54 branch: 1.0; Cneo AK release: -1.0; PglD inh: -7.5; Ecoli rRNA inh: -17.8*

Results for O=S1(=O)N[C@@H](Cc2ccccc2)COc2cccc(N3CCC[C@H]3CO)c21 ?
RAD52 anneal inh: -49.2; Ecoli rRNA inh: -27.2*

How did C[C@@H]1CN([C@H](C)CO)S(=O)(=O)c2ccc(C#Cc3cccc(F)c3)cc2O[C@@H]1CN(C)CC1CC1 do in these assays?
RAD52 anneal inh: 58.9*; RAD54 branch: 2.5; Cneo AK release: 6.5; PglD inh: 0.4; Ecoli rRNA inh: -12.6

How did O=C(C[C@@H]1CC[C@@H](NC(=O)Cc2cccnc2)[C@H](CO)O1)Nc1ccccc1 do in these assays?
RAD52 anneal inh: -7.2; Ecoli rRNA inh: 3.5

How did Clc1ccc(C[n+]2cc(-c3ccccc3)n3c2CCC3)cc1Cl do in these assays?
RAD52 anneal inh: -0.2; RAD54 branch: 3.8; Cneo AK release: 1.2; PglD inh: 3.2

Results for Cc1ccc(-c2cc3ccccc3nc2N)cc1 ?
RAD52 anneal inh: -31.4; RAD54 branch: -0.9; Cneo AK release: -1.0; PglD inh: -7.7; Ecoli rRNA inh: -18.0

What do the screens show for `Cc1noc(C)c1NC(=O)Nc1ccc2c(c1)CC(=O)N([C@H](C)CO)C[C@@H](C)[C@H](CN(C)C(=O)Nc1ccc(C(F)(F)F)cc1)O2`?
RAD52 anneal inh: 4.0; RAD54 branch: 8.5; Cneo AK release: -2.3; PglD inh: 7.4; Ecoli rRNA inh: -0.7

What do the screens show for `CC1=C(C(=O)OCC(Br)(Br)Br)C(c2cccc([N+](=O)[O-])c2)NC(=O)N1CCCC(=O)O` (configuration not stated)?
RAD52 anneal inh: -17.3; RAD54 branch: -4.7; Cneo AK release: 1.5; PglD inh: -1.5; Ecoli rRNA inh: -19.9*

How did COc1ccc(C2CC(c3ccccc3O)=NN2c2ccccc2)cc1 (configuration not stated) do in these assays?
RAD52 anneal inh: -3.5; Ecoli rRNA inh: -21.1*

How did CCC(=O)Nc1ccc2c(c1)OC[C@@H](C)N(C(=O)C1CCC1)C[C@@H](C)[C@@H](OC)CN(C)C2=O do in these assays?
RAD52 anneal inh: -0.3; RAD54 branch: -4.0; Cneo AK release: -9.0; PglD inh: 1.5; Ecoli rRNA inh: 1.6

How did Nc1cc(Cl)nc(N/N=C/c2c(O)ccc3ccccc23)n1 do in these assays?
RAD52 anneal inh: -11.9; Ecoli rRNA inh: -20.0*

How did NNc1nc2c(-c3ccc(Cl)cc3)nnn2c2ccccc12 do in these assays?
RAD52 anneal inh: -27.9; RAD54 branch: -13.5; Cneo AK release: -1.2; PglD inh: -0.2; Ecoli rRNA inh: -21.8

What do the screens show for `C(=N\N1CCN(Cc2cccc3ccccc23)CC1)/c1cccnc1`?
RAD52 anneal inh: -0.6; Ecoli rRNA inh: -29.7*

How did CC(=O)N1[C@@H]2CN(S(=O)(=O)c3ccccc3F)c3ccccc3[C@@H]2[C@@H]1CO do in these assays?
RAD52 anneal inh: -5.9; RAD54 branch: 12.2; Cneo AK release: 91.9*; PglD inh: 1.2; Ecoli rRNA inh: -0.3

How did O=c1c2ccccc2nc(COc2ccccc2)n1/N=C/c1ccc(O)cc1O do in these assays?
RAD52 anneal inh: -14.4; Ecoli rRNA inh: -30.6*

How did Cc1cccn2cc(-c3cccc(NC(=O)c4cccs4)c3)nc12 do in these assays?
RAD52 anneal inh: -44.0; Ecoli rRNA inh: -34.5

Results for C[C@H](CO)N1C[C@H](C)[C@@H](CN(C)Cc2ccncc2)OCCCC[C@H](C)Oc2ccc(NC(=O)CCC(F)(F)F)cc2C1=O ?
RAD52 anneal inh: -5.8; RAD54 branch: -5.0; Cneo AK release: -0.6; PglD inh: 3.9; Ecoli rRNA inh: 0.0

How did COc1ccc(S(=O)(=O)N(C)C[C@@H]2Oc3ccc(NC(=O)CCN4CCOCC4)cc3C(=O)N([C@H](C)CO)C[C@@H]2C)cc1 do in these assays?
RAD52 anneal inh: -3.3; RAD54 branch: -18.7; Cneo AK release: 1.6; PglD inh: -1.3; Ecoli rRNA inh: 0.6

What do the screens show for `C[C@H]1CN([C@@H](C)CO)C(=O)c2cccc(NC(=O)Nc3cccc4ccccc34)c2O[C@@H]1CN(C)S(=O)(=O)c1cn(C)cn1`?
RAD52 anneal inh: 20.2; RAD54 branch: -0.5; Cneo AK release: 3.9; PglD inh: 0.7; Ecoli rRNA inh: 7.0

Results for Cc1ccccc1S(=O)(=O)N1CCCCN2[C@H](CO)[C@@H](c3ccc(-c4cccc(F)c4)cc3)[C@@H]2C1 ?
RAD52 anneal inh: -27.9; RAD54 branch: -0.8; Cneo AK release: -7.6; PglD inh: -2.5; Ecoli rRNA inh: -3.9

What do the screens show for `CC(C)NC(=O)N[C@H]1CC[C@@H](CCNC(=O)C2CC2)O[C@H]1CO`?
RAD52 anneal inh: 19.7; RAD54 branch: 1.0; Cneo AK release: 92.2*; PglD inh: -3.3; Ecoli rRNA inh: -0.3

Results for CN(C)c1ccc(CNC(=O)C2(C)Cc3c(-c4ccc5c(c4)OCO5)ccnc3O2)cc1 (configuration not stated) ?
RAD52 anneal inh: -98.1; RAD54 branch: -7.2; Cneo AK release: -0.2; PglD inh: 5.6; Ecoli rRNA inh: -14.9*

What do the screens show for `Clc1ncnc2scc(-c3ccccc3)c12`?
RAD54 branch: 7.2; Cneo AK release: -0.5; PglD inh: -2.6

Results for CC1CCN(C(=O)c2ccc3c(c2NCCO)C(=O)c2ccccc2C3=O)CC1 ?
RAD54 branch: 15.6; Cneo AK release: 2.2; PglD inh: 1.1

Results for CC(=O)N1CCCCN2[C@H](CO)[C@@H](c3ccc(C#Cc4ccccc4F)cc3)[C@H]2C1 ?
RAD52 anneal inh: 12.5; RAD54 branch: 2.4; Cneo AK release: 50.9; PglD inh: 1.0; Ecoli rRNA inh: 7.8

What do the screens show for `COc1ccccc1/C=C/C(=O)N1CCC(c2ccccc2)C1` (configuration not stated)?
RAD52 anneal inh: -6.1; Ecoli rRNA inh: -22.9*

What do the screens show for `COc1ccc(C(=O)NCCc2ccccn2)cc1S(=O)(=O)Nc1ccc(Br)cc1`?
RAD52 anneal inh: -26.9; RAD54 branch: -4.5; Cneo AK release: 2.0; PglD inh: 0.6; Ecoli rRNA inh: -19.9*

How did Cc1cc(S(=O)(=O)N(Cc2ccc(C(C)C)cc2)CC2CCCO2)ccc1-n1cnnn1 (configuration not stated) do in these assays?
RAD52 anneal inh: -10.0; RAD54 branch: 11.5; Cneo AK release: -0.7; PglD inh: 3.5; Ecoli rRNA inh: -21.2*

What do the screens show for `CN1N=C2c3ccccc3CCCC2C1c1ccc(F)cc1` (configuration not stated)?
RAD52 anneal inh: -12.0; Ecoli rRNA inh: -40.0*

What do the screens show for `CCc1ccc2oc(C(=O)NCCc3ccc(S(N)(=O)=O)cc3)cc(=O)c2c1`?
RAD52 anneal inh: -3.0; RAD54 branch: 3.0; Cneo AK release: -1.3; PglD inh: 18.1; Ecoli rRNA inh: -33.8*
